Reference: ChEMBL document CHEMBL1649483, “Molecular analysis of the gyrA and gyrB quinolone resistance-determining regions of fluoroquinolone-resistant Clostridium difficile mutants selected in vitro” (2009)
Values after ≈ are worked out from the molar mass of the structure shown.

Legend:
Format in all cases: functional
Clostridioides difficile [1] = assay: Antimicrobial activity against Clostridium difficile C253A selected after 4 ug/ml of levofloxacin by Etest method
How it was run: (§1)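 Stable in vitro-selected mutant tested for gatifloxacin susceptibility by Etest, per the manufacturer's instructions, with an 8 μg/ml breakpoint. For selection, the parent was grown in antibiotic-free brain heart infusion (BHI) for 24 h at 35°C under anaerobic conditions. […] Later steps used double the MIC. Stability was confirmed by three subcultures.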

Clostridioides difficile [2] = assay: Antimicrobial activity against Clostridium difficile 630B selected after 4 ug/ml of levofloxacin by Etest method; how it was run: as §1
Clostridioides difficile [3] = assay: Antimicrobial activity against Clostridium difficile 630b selected after 2 ug/ml of moxifloxacin by Etest method; how it was run: as §1
Clostridioides difficile [4] = assay: Antimicrobial activity against Clostridium difficile C253d selected after 4 ug/ml of moxifloxacin by Etest method
Clostridioides difficile [5] = assay: Antimicrobial activity against Clostridium difficile BI2 by Etest method
How it was run: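 Parent clinical or nontoxigenic isolate tested for gatifloxacin susceptibility by Etest, run per the manufacturer's instructions; a fluoroquinolone breakpoint of 8 μg/ml was applied.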

Clostridioides difficile [6] = assay: Antimicrobial activity against Clostridium difficile 630g harboring GyrB […] mutant gene selected after 8 ug/ml of moxifloxacin by Etest method; how it was run: as §1
Clostridioides difficile [7] = assay: Antimicrobial activity against Clostridium difficile CD5h harboring GyrA Ala118Ser, Thr82Ala and GyrB Ser416Ala mutant gene selected after 8 ug/ml of moxifloxacin by Etest method
Clostridioides difficile [8] = assay: Antimicrobial activity against Clostridium difficile CD25 expressing tcdA, tcdB gene and GyrB Ser416Ala mutant gene by Etest method
Clostridioides difficile [9] = assay: Antimicrobial activity against Clostridium difficile A422B selected after 4 ug/ml of levofloxacin by Etest method; how it was run: as §1
Clostridioides difficile [10] = assay: Antimicrobial activity against Clostridium difficile CD5D harboring GyrB Ser416Ala mutant gene selected after 8 ug/ml of levofloxacin by Etest method
Clostridioides difficile [11] = assay: Antimicrobial activity against Clostridium difficile A422a selected after 2 ug/ml of moxifloxacin by Etest method; how it was run: as §1
Clostridioides difficile [12] = assay: Antimicrobial activity against Clostridium difficile 630c selected after 2 ug/ml of moxifloxacin by Etest method; how it was run: as §1
Clostridioides difficile [13] = assay: Antimicrobial activity against Clostridium difficile CD5f harboring GyrB Ser416Ala mutant gene selected after 4 ug/ml of moxifloxacin by Etest method
Clostridioides difficile [14] = assay: Antimicrobial activity against Clostridium difficile CD5i harboring GyrA Ala92Glu and GyrB Ser416Ala mutant genes selected after 8 ug/ml of moxifloxacin by Etest method
Clostridioides difficile [15] = assay: Antimicrobial activity against Clostridium difficile A422I harboring GyrA Thr82Ile and GyrB Leu451Phe mutant genes selected after 8 ug/ml of levofloxacin by Etest method; how it was run: as §1
Clostridioides difficile [16] = assay: Antimicrobial activity against Clostridium difficile CD5c harboring GyrB Ser416Ala mutant gene selected after 2 ug/ml of moxifloxacin by Etest method
Clostridioides difficile [17] = assay: Antimicrobial activity against Clostridium difficile BI2D harboring GyrB Glu466Lys mutant gene selected after 8 ug/ml of levofloxacin by Etest method; how it was run: as §1
Clostridioides difficile [18] = assay: Antimicrobial activity against Clostridium difficile C253B selected after 4 ug/ml of levofloxacin by Etest method
Clostridioides difficile [19] = assay: Antimicrobial activity against Clostridium difficile 630f selected after 4 ug/ml of moxifloxacin by Etest method; how it was run: as §1
Clostridioides difficile [20] = assay: Antimicrobial activity against Clostridium difficile BI2C selected after 4 ug/ml of levofloxacin by agar dilution method
Clostridioides difficile [21] = assay: Antimicrobial activity against Clostridium difficile CD5D harboring GyrB Ser416Ala mutant gene selected after 8 ug/ml of levofloxacin by agar dilution method
Clostridioides difficile [22] = assay: Antimicrobial activity against Clostridium difficile CD5F harboring GyrB Ser416Ala mutant gene selected after 8 ug/ml of levofloxacin by agar dilution method
Clostridioides difficile [23] = assay: Antimicrobial activity against Clostridium difficile BI2A selected after 4 ug/ml of levofloxacin by agar dilution method
Clostridioides difficile [24] = assay: Antimicrobial activity against Clostridium difficile A422f selected after 4 ug/ml of moxifloxacin by agar dilution method
Clostridioides difficile [25] = assay: Antimicrobial activity against Clostridium difficile C253f selected after 4 ug/ml of moxifloxacin by agar dilution method
Clostridioides difficile [26] = assay: Antimicrobial activity against Clostridium difficile C253d selected after 4 ug/ml of moxifloxacin by agar dilution method
Clostridioides difficile [27] = assay: Antimicrobial activity against Clostridium difficile BI2 by agar dilution method
Clostridioides difficile [28] = assay: Antimicrobial activity against Clostridium difficile BI2b harboring GyrB Arg447Lys mutant gene selected after 2 ug/ml of moxifloxacin by agar dilution method
Clostridioides difficile [29] = assay: Antimicrobial activity against Clostridium difficile BI2d harboring GyrB Arg447Lys and Asp426Asn mutant gene selected after 32 ug/ml of moxifloxacin by agar dilution method
Clostridioides difficile [30] = assay: Antimicrobial activity against Clostridium difficile CD5e harboring GyrB Ser416Ala mutant gene selected after 4 ug/ml of moxifloxacin by agar dilution method
Clostridioides difficile [31] = assay: Antimicrobial activity against Clostridium difficile A422D harboring GyrB Leu451Phe mutant gene selected after 8 ug/ml of levofloxacin by agar dilution method
Clostridioides difficile [32] = assay: Antimicrobial activity against Clostridium difficile A422I harboring GyrA Thr82Ile and GyrB Leu451Phe mutant genes selected after 8 ug/ml of levofloxacin by agar dilution method
Clostridioides difficile [33] = assay: Antimicrobial activity against Clostridium difficile BI2c harboring GyrB Arg447Lys mutant gene selected after 2 ug/ml of moxifloxacin by agar dilution method
Clostridioides difficile [34] = assay: Antimicrobial activity against Clostridium difficile A422a selected after 2 ug/ml of moxifloxacin by agar dilution method
Clostridioides difficile [35] = assay: Antimicrobial activity against Clostridium difficile 630i harboring GyrB […] mutant gene selected after 8 ug/ml of moxifloxacin by agar dilution method
Clostridioides difficile [36] = assay: Antimicrobial activity against Clostridium difficile 630F harboring GyrA Ala118Val mutant gene selected after 8 ug/ml of levofloxacin by agar dilution method
Clostridioides difficile [37] = assay: Antimicrobial activity against Clostridium difficile A422e selected after 4 ug/ml of moxifloxacin by agar dilution method
Clostridioides difficile [38] = assay: Antimicrobial activity against Clostridium difficile BI2f harboring GyrB Arg447Lys and Asp426Asn mutant gene selected after 32 ug/ml of moxifloxacin by agar dilution method
Clostridioides difficile [39] = assay: Antimicrobial activity against Clostridium difficile 630C selected after 4 ug/ml of levofloxacin by agar dilution method
Clostridioides difficile [40] = assay: Antimicrobial activity against Clostridium difficile C253A selected after 4 ug/ml of levofloxacin by agar dilution method
Clostridioides difficile [41] = assay: Antimicrobial activity against Clostridium difficile 630g harboring GyrB […] mutant gene selected after 8 ug/ml of moxifloxacin by agar dilution method
Clostridioides difficile [42] = assay: Antimicrobial activity against Clostridium difficile BI2a harboring GyrB Arg447Lys mutant gene selected after 2 ug/ml of moxifloxacin by agar dilution method

Compound: COc1c(N2CCNC(C)C2)c(F)cc2c(=O)c(C(=O)O)cn(C3CC3)c12 (configuration not stated) [GATIFLOXACIN]
- MIC (Clostridioides difficile [1]): 0.5 µg/mL
- MIC (Clostridioides difficile [2]): 0.75 µg/mL
- MIC (Clostridioides difficile [3]): 0.75 µg/mL
- MIC (Clostridioides difficile [4]): 1 µg/mL
- MIC (Clostridioides difficile [5]): 0.75 µg/mL (≈ 2 µM)
- MIC (Clostridioides difficile [6]): ≥ 32 µg/mL
- MIC (Clostridioides difficile [7]): 16 µg/mL
- MIC (Clostridioides difficile [8]): 0.5 µg/mL (≈ 1.33 µM)
- MIC (Clostridioides difficile [9]): 1 µg/mL
- MIC (Clostridioides difficile [10]): 2 µg/mL
- MIC (Clostridioides difficile [11]): 1.5 µg/mL
- MIC (Clostridioides difficile [12]): 0.75 µg/mL
- MIC (Clostridioides difficile [13]): 0.75 µg/mL
- MIC (Clostridioides difficile [14]): 3 µg/mL
- MIC (Clostridioides difficile [15]): ≥ 32 µg/mL
- MIC (Clostridioides difficile [16]): 0.75 µg/mL
- MIC (Clostridioides difficile [17]): ≥ 32 µg/mL
- MIC (Clostridioides difficile [18]): 0.5 µg/mL
- MIC (Clostridioides difficile [19]): 2 µg/mL

Compound: C[C@H]1COc2c(N3CCN(C)CC3)c(F)cc3c(=O)c(C(=O)O)cn1c23.C[C@H]1COc2c(N3CCN(C)CC3)c(F)cc3c(=O)c(C(=O)O)cn1c23.O [LEVOFLOXACIN]
- MIC (Clostridioides difficile [20]): 1 µg/mL
- MIC (Clostridioides difficile [21]): 2 µg/mL
- MIC (Clostridioides difficile [22]): 2 µg/mL
- MIC (Clostridioides difficile [23]): 1 µg/mL
- MIC (Clostridioides difficile [24]): 4 µg/mL
- MIC (Clostridioides difficile [25]): 4 µg/mL
- MIC (Clostridioides difficile [26]): 4 µg/mL
- MIC (Clostridioides difficile [27]): 2 µg/mL
- MIC (Clostridioides difficile [28]): 8 µg/mL
- MIC (Clostridioides difficile [29]): 64 µg/mL
- MIC (Clostridioides difficile [30]): 2 µg/mL
- MIC (Clostridioides difficile [31]): 2 µg/mL
- MIC (Clostridioides difficile [32]): 64 µg/mL
- MIC (Clostridioides difficile [33]): 8 µg/mL
- MIC (Clostridioides difficile [34]): 4 µg/mL
- MIC (Clostridioides difficile [35]): 64 µg/mL
- MIC (Clostridioides difficile [36]): 8 µg/mL
- MIC (Clostridioides difficile [37]): 4 µg/mL
- MIC (Clostridioides difficile [38]): 64 µg/mL
- MIC (Clostridioides difficile [39]): 1 µg/mL
- MIC (Clostridioides difficile [40]): 1 µg/mL
- MIC (Clostridioides difficile [41]): 64 µg/mL
- MIC (Clostridioides difficile [42]): 8 µg/mL
